From PubChem BioAssay
Results filed as inconclusive are left out.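 The calls were made as follows, unless noted: active = inhibition over a set limit, the all-compound mean plus 3 SD, in both replicate runs; inconclusive = over that limit in just one replicate run; inactive = at or under that limit in both runs.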

Experiments:
[1] = S. cerevisiae growth inhibition in permissive medium (OD615), pilot counter-assay for S. cerevisiae lifespan shortening project, permissive growth control (AID 705;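 active = growth inhibition above 25% in both replicates, a cutoff set 3 SD above the mean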); conditions: OD615, 24 h, at 10 µM, active compounds read high
Procedure, shortened: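 assay system = Saccharomyces cerevisiae strain carrying genetically modified DeaD replicative-lifespan system | technique = absorbance (optical density) at 615 nm | buffer or medium = permissive raffinose/galactose medium | timing = cells pre-grown 4 h, then 24 h compound exposure, 30 °C humidified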

[2] = S. cerevisiae growth inhibition in restrictive medium, OD615, pilot screen, restrictive growth control, yeast lifespan reduction project (AID 706;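 active = growth inhibition above a set limit, 3 SD over mean compound inhibition, in both replicates, cut at about 43% in these data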;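 also: modified DeaD lifespan yeast strain shifted to restrictive glucose medium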); conditions: OD615, 48 h, at 10 µM, active compounds read high
Procedure, shortened: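 System: modified S. cerevisiae. Buffer or medium: CSMM-D glucose medium. Incubation: 4 h pre-growth plus 48 h compound exposure, 30 °C. Detection: absorbance (optical density) measured at 615 nm.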

[3] = doxorubicin toxicity protection in MRP-1 cells – H69AR cells, CellTiter-Glo, duplicate, MRP-1 activator project, pilot screen (AID 807;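 active = viability increase at or above a cutoff of the median across tested compounds plus 3 SD, cut at about 8.5% in these data, passing the limit was not always enough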;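 also: compound pretreatment 18-22 h then 72 h combined with doxorubicin; 0% = doxorubicin alone and 100% = vehicle without doxorubicin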); conditions: H69AR viability with doxorubicin, CellTiter-Glo luminescence; at 10 µM; active compounds read high
[4] = viability of HCT116 without oncogenic beta-catenin – human colon tumor cells, pilot screen (AID 823;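 active = cell viability at or below a set limit in both duplicate runs, the limit being the all-compound median minus 4 SD, cut at about 23% in these data, passing the limit was not always enough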;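 also: 0% = wells killed by 20 µM Hyamine and 100% = untreated DMSO cell wells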); conditions: HCT116 beta-catenin knockout viability, CellTiter-Glo, 60 h; at 10 µM; active compounds read low
[5] = viability of PTEN-null HCT116 cells – cell-based, HCT116 clonal line, CellTiter-Glo, pilot screen (AID 824;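 active = viability at or below 27.92% in each of two runs, the all-compound median minus 4 SD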;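 also: 0% = 20 µM Hyamine control and 100% = vehicle cell control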); conditions: HCT116 PTEN-deleted viability, 60 h, at 10 µM, active compounds read low
[6] = RAM pathway blockade in budding yeast – dse1pr::URA3 reporter, 5-FOA selection, pilot screen (AID 869);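 also: 0% = DMSO wells with no growth and 100% = 10 µM 1-NA-PP1 with full growth; RAM network block rescues cells from 5-FOA so hits raise OD615 growth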; conditions: S. cerevisiae dse1pr::URA3 5-FOA growth, OD615, 2 d; at 10 µM; active compounds read high; strain carries analog-sensitive mutant Cbk1 kinase
[7] = RAM signaling pathway blockade in yeast – S. cerevisiae, Pdr1DBD-CYC8 efflux-inhibited sensitized strain, primary screen (AID 1298;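 active = RAM network inhibition above 8.4% in each of two replicates, 3 SD over the compound average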;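 also: 0% = DMSO untreated cells without growth and 100% = 10 µM 1-NA-PP1 full growth; higher means more yeast growth rescued from 5-FOA killing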); conditions: S. cerevisiae cbk1-as DSE1-URA3 strain, 5-FOA growth OD615, 2 d; at 50 µM; active compounds read high

CCN1CCN(CC(=O)Nc2ccc(C)cc2C)C(=O)C1=O
inactive: growth inhibition [1] 2.74% | growth inhibition [2] -6.08% | viability increase [3] -0.23% | viability [4] 98% | viability [5] 97% | inhibition [6] 1.74% | RAM network inhibition [7] -0.71%

COC(=O)C(CCSC)NC(=O)Cn1ncc2c(=O)oc3ccc(C)cc3c21 (stereo unspecified)
inactive: growth inhibition [1] 6.62% | growth inhibition [2] -7.95% | viability increase [3] -3.14% | viability [4] 113% | viability [5] 91.3% | inhibition [6] 0.875% | RAM network inhibition [7] 1.93%

O=C(CN1CCN(c2ccccc2F)CC1)c1ccc2cc[nH]c2c1
inactive: growth inhibition [1] -12.6% | growth inhibition [2] -6.94% | viability increase [3] -4.1% | viability [4] 100% | viability [5] 84.7% | inhibition [6] 2.02% | RAM network inhibition [7] 0.99%

O=C(CN1CCN(C2CCCCC2)CC1)Nc1ccccc1N1CCCCC1
inactive: growth inhibition [1] -12.3% | growth inhibition [2] -31.2% | viability increase [3] -4.35% | viability [4] 71.5% | viability [5] 77.7% | inhibition [6] 0.16% | RAM network inhibition [7] 5.95%

CCC(C)NC(=O)Cn1cc2c(n1)CCC(C)C2 (stereo unspecified)
inactive: growth inhibition [1] -6.78% | growth inhibition [2] 6.43% | viability increase [3] -1.54% | viability [4] 103% | viability [5] 97.3% | inhibition [6] 0.14% | RAM network inhibition [7] 0.42%

O=C1c2ccccc2C(=O)N1CCc1nc2ccccc2c(=O)n1CCCn1ccnc1
inactive: growth inhibition [1] -3.21% | growth inhibition [2] 11% | viability increase [3] -2.41% | viability [4] 95.5% | viability [5] 97% | inhibition [6] 2.01% | RAM network inhibition [7] 2.2%

CC1(C)Nc2ccccc2N(CCC(=O)N2CCOCC2)C1=O
inactive: growth inhibition [1] -13.2% | growth inhibition [2] 0.485% | viability increase [3] -0.6% | viability [4] 92.9% | viability [5] 96.4% | inhibition [6] 0.905% | RAM network inhibition [7] 2.81%

CC1(C)CC(=O)c2sc(NC(=O)c3ccco3)nc2C1
inactive: growth inhibition [1] -15% | growth inhibition [2] -0.525% | viability increase [3] -2.54% | viability [4] 94.2% | viability [5] 84.1% | inhibition [6] 0.735% | RAM network inhibition [7] 2.58%

CN(Cc1ccccc1)S(=O)(=O)c1ccc2[nH]c(=O)oc2c1
inactive: growth inhibition [1] -17.3% | growth inhibition [2] -30.6% | viability increase [3] -0.12% | viability [4] 109% | viability [5] 96% | inhibition [6] 0.425% | RAM network inhibition [7] 5.4%

COc1ccccc1-c1c(C)nn2c(C)cc(C)nc12
inactive: growth inhibition [1] -5.75% | growth inhibition [2] -1.54% | viability increase [3] -1.88% | viability [4] 97.5% | viability [5] 97.3% | inhibition [6] 0.895% | RAM network inhibition [7] 1.79%

CN(c1ccccc1)S(=O)(=O)c1cccc(C(=O)N2CCN(c3ccccn3)CC2)c1
inactive: growth inhibition [1] 2.2% | growth inhibition [2] 4.43% | viability increase [3] -0.97% | viability [4] 81% | viability [5] 86.1% | inhibition [6] -0.145% | RAM network inhibition [7] -1.92%

Cc1ccccc1Nc1ncnc2c1cnn2-c1ccccc1
inactive: growth inhibition [1] -4.67% | growth inhibition [2] -4.63% | viability increase [3] -3.78% | viability [4] 86% | viability [5] 84.3% | inhibition [6] -0.23% | RAM network inhibition [7] -0.01%

C=CCc1c(C)nc(SCc2nc3ccccc3c(=O)[nH]2)[nH]c1=O
inactive: growth inhibition [1] 3.73% | growth inhibition [2] 15.9% | viability increase [3] 0.9% | viability [4] 94.2% | viability [5] 96.7% | inhibition [6] 0.91% | RAM network inhibition [7] 1.65%

Cc1csc(=NC(=O)c2ccccc2)n1Cc1ccco1
inactive: growth inhibition [1] -16.8% | growth inhibition [2] -36% | viability increase [3] -2.24% | viability [4] 87.9% | viability [5] 89.9% | inhibition [6] 1.38% | RAM network inhibition [7] 3.14%

CCN1CCN(C(c2ccccc2)c2sc3nc(C)nn3c2O)CC1 (stereo unspecified)
inactive: growth inhibition [1] 0.24% | growth inhibition [2] 1.3% | viability increase [3] -1.49% | viability [4] 102% | viability [5] 101% | inhibition [6] 1.31% | RAM network inhibition [7] 5.66%

Cc1ccc(C)c(NC(=O)CSc2nnc(-c3ccccc3)n2N)c1
inactive: growth inhibition [1] -4.36% | growth inhibition [2] -8.22% | viability increase [3] -1.93% | viability [4] 109% | viability [5] 90.1% | inhibition [6] 1.5% | RAM network inhibition [7] 3.95%

CC(C)OC(=O)CSc1nnc(-c2ccc(Cl)cc2)n1N
inactive: growth inhibition [1] -3.53% | growth inhibition [2] -8.84% | viability increase [3] -0.58% | viability [4] 97.2% | viability [5] 95.7% | inhibition [6] 2.38% | RAM network inhibition [7] 5.48%

Cc1cc(C)nc(SCCCn2c(=O)[nH]c3ccccc32)n1
inactive: growth inhibition [1] -6.43% | growth inhibition [2] -7.19% | viability increase [3] 1.32% | viability [4] 99.9% | viability [5] 90.5% | inhibition [6] 1.02% | RAM network inhibition [7] 10.9%
